# Experimental data reported in ChEMBL document CHEMBL1909579, “New bioactive macrocyclic diterpenoids from Jatropha multifida” (Bioorg Med Chem Lett, 2011).
# How the values were obtained:
# HeLa = assay: Cytotoxicity against human HeLa cells by MTT assay; format: functional, cell-based
# How it was run: (§1)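 MTT read-out following Mosmann's method; IC50 for each cell line derived from four individual observations.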
# [1] = Cytotoxicity against human MDA231 cells by MTT assay; format: functional, cell-based; conditions: MDA-MB-231; how it was run: as §1
# A549 = assay: Cytotoxicity against human A549 cells by MTT assay; format: functional, cell-based; how it was run: as §1
# Staphylococcus aureus [2] = assay: Antimicrobial activity against Staphylococcus aureus MLS16 MTCC 96 by microtiter broth dilution method; format: functional; conditions: MLS16 MTCC 2940, in the assay text read “MTCC 2940” for “MTCC 96”
# How it was run: (§2)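 MIC determined by microtiter broth dilution, with neomycin as the reference control; each organism's value derived from four individual observations.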
# Bacillus subtilis = assay: Antimicrobial activity against Bacillus subtilis MTCC 121 by microtiter broth dilution method; format: functional; how it was run: as §2
# MCF7 = assay: Cytotoxicity against human MCF7 cells by MTT assay; format: functional, cell-based
# How it was run: (§3)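 MTT assay following Mosmann's method. Each IC50 was derived from four individual observations for each cell line.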
# Escherichia coli = assay: Antimicrobial activity against Escherichia coli MTCC 739 by microtiter broth dilution method; format: functional; how it was run: as §2
# Raoultella planticola = assay: Antimicrobial activity against Klebsiella planticola MTCC 530 by microtiter broth dilution method; format: functional; how it was run: as §2
# Pseudomonas aeruginosa = assay: Antimicrobial activity against Pseudomonas aeruginosa MTCC 2453 by microtiter broth dilution method; format: functional; how it was run: as §2
# Staphylococcus aureus [3] = assay: Antimicrobial activity against Staphylococcus aureus MTCC 96 by microtiter broth dilution method; format: functional; how it was run: as §2
# [4] = Cytotoxicity against mouse Neuro2a cells by MTT assay; format: functional, cell-based; conditions: N2a; how it was run: as §3
MIC (Bacillus subtilis) [µg/mL],MIC (Escherichia coli) [µg/mL],MIC (Pseudomonas aeruginosa) [µg/mL],SMILES,IC50 (HeLa) [µM],IC50 [1] [µM],IC50 (A549) [µM],MIC (Staphylococcus aureus [2]) [µg/mL],IC50 (MCF7) [µM],MIC (Raoultella planticola) [µg/mL],MIC (Staphylococcus aureus [3]) [µg/mL],IC50 [4] [µM]
–,–,–,COc1cccc2c1C(=O)c1c(O)c3c(c(O)c1C2=O)C[C@@](O)(C(=O)CO)C[C@@H]3O[C@H]1C[C@H](N)[C@H](O)[C@H](C)O1 [DOXORUBICIN],< 1,< 1,–,–,–,–,–,–
4.68,4.68,9.37,C[C@H]1C[C@@H]2[C@H](CC[C@](C)(O)/C=C3\[C@H](O)[C@@H](C)C[C@@]3(O)C1=O)C2(C)C [MULTIFIDANOL],15.4,7.04,6.27,18.8,6.39,9.37,18.8,6.35
–,–,–,CC1=C[C@@]2(O)C(=O)[C@@H](C)C[C@@H]3[C@H](CC[C@](C)(O)/C=C/2[C@@H]1O)C3(C)C [MULTIFIDENOL],7.56,5.39,12.5,4.68,8.57,–,4.68,5.6
